Data on 60 molecules can be found in ChEMBL document CHEMBL1153941, “Synthesis, molecular modeling, and selective inhibitory activity against human monoamine oxidases of 3-carboxamido-7-substituted coumarins” (J Med Chem, 2009).

The target of assay [1] is T1, Amine oxidase [flavin-containing] A (Homo sapiens, UniProt P21397).
T1 sequence (P21397 whole entry): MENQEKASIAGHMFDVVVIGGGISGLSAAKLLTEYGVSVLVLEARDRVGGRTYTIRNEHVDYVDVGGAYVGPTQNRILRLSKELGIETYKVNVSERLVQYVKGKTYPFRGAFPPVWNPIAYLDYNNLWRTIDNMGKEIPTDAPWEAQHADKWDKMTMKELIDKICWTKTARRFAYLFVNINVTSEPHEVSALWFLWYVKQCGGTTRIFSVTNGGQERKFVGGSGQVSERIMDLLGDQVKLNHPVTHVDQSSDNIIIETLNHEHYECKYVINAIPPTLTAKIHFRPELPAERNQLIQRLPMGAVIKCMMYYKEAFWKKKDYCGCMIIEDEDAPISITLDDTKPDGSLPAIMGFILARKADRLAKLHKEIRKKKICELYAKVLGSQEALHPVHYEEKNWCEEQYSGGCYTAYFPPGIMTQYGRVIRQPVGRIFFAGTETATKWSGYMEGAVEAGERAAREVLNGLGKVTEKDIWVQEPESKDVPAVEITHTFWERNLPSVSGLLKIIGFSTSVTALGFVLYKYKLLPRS
As to the kind of experiment: Inhibition of human recombinant MAOA expressed in BTI-TN-5B1-4 cells assessed as effect on H2O2 production from para-tyramine at 100 uM by fluorimetric method. Format: cell-based. In outline: (§1)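 Enzyme and test drug were preincubated 15 min at 37 °C in 0.05 M sodium phosphate, pH 7.4. Final 1 mM p-tyramine, 200 µM Amplex Red and 1 U/mL HRP were then added. Resorufin fluorescence (ex 545/em 590 nm) was read over 15 min, minus enzyme-free background. Top concentration tested was 100 µM.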

Assay [2] deals with T1, Amine oxidase [flavin-containing] A. As to the kind of experiment: Inhibition of human recombinant MAOA expressed in BTI-TN-5B1-4 cells assessed as effect on H2O2 production from para-tyramine by fluorimetric method. In kind it is cell-based.
The species named for a further assay is Homo sapiens. Briefly: Selectivity index, ratio of IC50 for human recombinant MAOA to IC50 for human recombinant MAOB.
In assay [3] the target is T2, Amine oxidase [flavin-containing] B (Homo sapiens, UniProt P27338).
T2 sequence (P27338 whole entry): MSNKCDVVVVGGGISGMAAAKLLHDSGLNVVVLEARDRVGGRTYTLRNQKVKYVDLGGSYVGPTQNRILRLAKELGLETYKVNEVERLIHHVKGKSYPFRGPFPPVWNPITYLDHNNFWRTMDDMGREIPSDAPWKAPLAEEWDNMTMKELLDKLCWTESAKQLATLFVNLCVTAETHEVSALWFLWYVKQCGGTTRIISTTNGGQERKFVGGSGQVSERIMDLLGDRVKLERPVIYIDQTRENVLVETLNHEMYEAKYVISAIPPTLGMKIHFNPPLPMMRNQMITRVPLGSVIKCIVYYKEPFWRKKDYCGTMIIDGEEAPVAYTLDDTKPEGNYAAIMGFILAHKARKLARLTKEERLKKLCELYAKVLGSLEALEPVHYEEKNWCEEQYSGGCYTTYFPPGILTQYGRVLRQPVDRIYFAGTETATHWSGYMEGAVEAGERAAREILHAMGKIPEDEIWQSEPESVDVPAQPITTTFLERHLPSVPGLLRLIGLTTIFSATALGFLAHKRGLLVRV
Briefly: Inhibition of human recombinant MAOB expressed in BTI-TN-5B1-4 cells assessed as effect on H2O2 production from para-tyramine at 100 uM by fluorimetric method. In kind it is cell-based. The procedure, abridged: as §1

Assay [4] deals with T2, Amine oxidase [flavin-containing] B. Briefly: Inhibition of human recombinant MAOB expressed in BTI-TN-5B1-4 cells assessed as effect on H2O2 production from para-tyramine at 1 mM by fluorimetric method. Format: cell-based. In outline: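 Drugs preincubated with enzyme 15 min, 37 °C, 0.05 M sodium phosphate pH 7.4. Amplex Red 200 µM, HRP 1 U/mL, p-tyramine 1 mM (final) added. Resorufin fluorescence (ex 545/em 590 nm) read over 15 min at 37 °C, enzyme-free background subtracted.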

For orientation: IC50 means the concentration at which inhibition is half-maximal.

A value given as a limit tells only on which side of the number the result lay.

For `O=C(Nc1ccc(O)cc1)c1cc2ccccc2oc1=O`, the IC50 entry in assay [1] is given as “Not Active”.

With `CN(C(=O)c1cc2ccc(OCc3ccccc3)cc2oc1=O)c1ccccc1`, the IC50 result in assay [1] is on record as “Not Active”. `Cc1ccc(NC(=O)c2cc3ccccc3oc2=O)cc1`: the half-inhibitory concentration (IC50) in assay [2] was determined as 19.5 µM.

With `O=C(Nc1ccccc1Cc1ccccc1)c1cc2ccccc2oc1=O`, in assay [1], the IC50 result is “Not Active”. Consider `N#Cc1c(F)c(F)c(NC(=O)c2cc3ccc(OCc4ccccc4)cc3oc2=O)c(F)c1F`, for which, in assay [2], the half-maximal inhibitory concentration (IC50) is 61.4 µM.

As to `Cc1cccc(NC(=O)c2cc3ccccc3oc2=O)c1`, in assay [2], the 50% inhibitory concentration (IC50) was found to be 14.5 µM. Turning to `O=C(NCc1ccccc1)c1cc2ccccc2oc1=O`, in assay [1], the IC50 entry is listed as “Not Active”. Turning to `O=C(Nc1c(F)c(F)c(F)c(F)c1F)c1cc2ccccc2oc1=O`, the 50% inhibitory concentration (IC50) result in assay [1] is reported as “Not Active”. Regarding `CN(C(=O)c1cc2ccccc2oc1=O)c1ccccc1`, the half-inhibitory concentration (IC50) entry in assay [1] is listed as “Not Active”.

For `CCc1ccc(NC(=O)c2cc3ccccc3oc2=O)cc1`, the IC50 in assay [2] was 15.7 µM. Take `NCCNC(=O)c1cc2ccccc2oc1=O`: in assay [1], the half-maximal inhibitory concentration (IC50) entry is reported as “Not Active”.

For `COc1cccc(NC(=O)c2cc3ccccc3oc2=O)c1`, the 50% inhibitory concentration (IC50) entry in assay [1] was “Not Active”. As for `O=C(Cl)c1ccc(NC(=O)c2cc3ccccc3oc2=O)cc1`, the IC50 in assay [2] was 9.67 µM; in assay [3], “Not Active”. Also, in the assay listed under Homo sapiens, the Ratio IC50 was under 0.1. With `COc1ccc(NC(=O)c2cc3ccccc3oc2=O)cc1`, the 50% inhibitory concentration (IC50) result in assay [1] is on record as “Not Active”. On to `CC(C)c1ccc(NC(=O)c2cc3ccc(OCc4ccc(F)cc4)cc3oc2=O)cc1`, for which the half-inhibitory concentration (IC50) result in assay [1] and in assay [3] was “Not Active” throughout.

Take `C#CCNC(=O)c1cc2ccccc2oc1=O`: the half-maximal inhibitory concentration (IC50) result in assay [1] and in assay [3] was “Not Active” throughout.

With `CC(C)c1ccc(NC(=O)c2cc3ccc(OCc4ccccc4)cc3oc2=O)cc1`, the concentration for half-maximal inhibition (IC50) in assay [2] came out at 60.9 µM. As for `O=C(Nc1ccccc1)c1cc2ccccc2oc1=O`, in assay [2], the half-maximal inhibitory concentration (IC50) was 13.1 µM. With `O=C(Nc1c(F)cccc1F)c1cc2ccccc2oc1=O`, the IC50 in assay [2] was 12.8 µM.

Regarding `Cc1cccc(NC(=O)c2cc3ccccc3oc2=O)c1C`, the IC50 in assay [2] was found to be 20.6 µM. For `O=C(NC1CCCCC1)c1cc2ccc(OCc3ccccc3)cc2oc1=O`, in assay [1], the concentration for half-maximal inhibition (IC50) entry is recorded as “Not Active”.

For `Cc1ccc(NC(=O)c2cc3ccccc3oc2=O)cc1C`, the concentration for half-maximal inhibition (IC50) in assay [2] turned out to be 18.8 µM. Consider `O=C(NC1CCCCC1)c1cc2ccccc2oc1=O`, for which, in assay [1], the IC50 entry is “Not Active”. Turning to `CCOC(=O)c1ccc(NC(=O)c2cc3ccccc3oc2=O)cc1`, the IC50 was 16 µM in assay [2] and “Not Active” in assay [3]. For the same molecule, the Ratio IC50 in the assay listed under Homo sapiens was under 0.16.

As for `Cc1cccc(Cl)c1NC(=O)c1cc2ccc(OCc3ccccc3)cc2oc1=O`, the 50% inhibitory concentration (IC50) in assay [2] was determined as 49.7 µM.

With `COc1ccc(NC(=O)c2cc3ccc(OCc4ccccc4)c(C)c3oc2=O)cc1OC`, the IC50 in assay [2] amounted to 48.9 µM. `O=C(NCCN1CCOCC1)c1ccc(Cl)cc1` [MOCLOBEMIDE]: the IC50 entry in assay [4] was “Not Active”.

Consider `CS(=O)(=O)c1ccc(NC(=O)c2cc3ccccc3oc2=O)cc1`, for which the IC50 in assay [2] was found to be 9.33 µM. With `COc1ccc(NC(=O)c2cc3ccccc3oc2=O)cc1OC`, the IC50 in assay [2] came out at 9.45 µM. `COc1cc(NC(=O)c2cc3ccc(OCc4ccccc4)cc3oc2=O)cc(OC)c1`: the IC50 in assay [2] turned out to be 52.9 µM. `O=C(Nc1cccc(F)c1)c1cc2ccccc2oc1=O`: the 50% inhibitory concentration (IC50) result in assay [1] is “Not Active”.

On to `COc1cc(NC(=O)c2cc3ccccc3oc2=O)cc(OC)c1`, for which the half-maximal inhibitory concentration (IC50) in assay [2] was 61.5 µM. Take `COc1cc(NC(=O)c2cc3ccc(OCc4ccc(F)cc4)cc3oc2=O)cc(OC)c1`: in assay [2], the half-maximal inhibitory concentration (IC50) stood at 52.6 µM. Take `CN(Cc1ccccc1)C(=O)c1cc2ccccc2oc1=O`: the half-inhibitory concentration (IC50) entry in assay [1] and in assay [3] was “Not Active” in each case. Consider `CC(C)NC(=O)c1cc2ccccc2oc1=O`, for which the half-maximal inhibitory concentration (IC50) result in assay [1] is “Not Active”.

As to `O=C(Nc1cccc(C(F)(F)F)c1)c1cc2ccccc2oc1=O`, the IC50 entry in assay [1] is given as “Not Active”. As to `CC(C)CNC(=O)c1cc2ccc(OCc3ccccc3)cc2oc1=O`, the IC50 in assay [2] worked out at 58.6 µM.

With `O=C(NCc1ccccc1)c1cc2ccc(OCc3ccccc3)cc2oc1=O`, the IC50 entry in assay [1] was “Not Active”.

As to `N#Cc1c(F)c(F)c(NC(=O)c2cc3ccccc3oc2=O)c(F)c1F`, the IC50 in assay [2] worked out at 16 µM. As for `CC(C)CNC(=O)c1cc2ccccc2oc1=O`, the half-maximal inhibitory concentration (IC50) entry in assay [1] is “Not Active”. Take `Cc1cccc(C)c1NC(=O)c1cc2ccccc2oc1=O`: the IC50 in assay [2] is 9.79 µM.

`Cc1ccc(C)c(NC(=O)c2cc3ccccc3oc2=O)c1`: in assay [2], the IC50 was determined as 15.9 µM.

Turning to `O=C(O)c1ccc(NC(=O)c2cc3ccccc3oc2=O)cc1`, the IC50 in assay [2] was 9.97 µM. With `O=C(Nc1ccccc1Cc1ccccc1)c1cc2ccc(OCc3ccc(F)cc3)cc2oc1=O`, the IC50 was 55.8 µM in assay [2] and “Not Active” in assay [3]. The Ratio IC50 in the assay listed under Homo sapiens is under 0.56.

Regarding `Cc1cccc(Cl)c1NC(=O)c1cc2ccccc2oc1=O`, in assay [1], the 50% inhibitory concentration (IC50) entry is “Not Active”. For `COc1ccc(NC(=O)c2cc3ccc(OCc4ccc(F)cc4)cc3oc2=O)cc1OC`, the half-maximal inhibitory concentration (IC50) in assay [2] stood at 49.2 µM.

As to `O=C(c1cc2ccccc2oc1=O)N(c1ccccc1)c1ccccc1`, the IC50 entry in assay [1] and in assay [3] was “Not Active” each time. With `CC(C)c1ccc(NC(=O)c2cc3ccccc3oc2=O)cc1`, in assay [2], the IC50 stood at 15.1 µM. For `CSc1ccc(NC(=O)c2cc3ccccc3oc2=O)cc1`, in assay [2], the IC50 stood at 14.8 µM. Same read-out and setting: as for `O=C(Nc1ccc(F)cc1)c1cc2ccccc2oc1=O`, the figure is 13.1 µM. Regarding `O=C(NNc1ccccc1)c1cc2ccc(OCc3ccccc3)cc2oc1=O`, in assay [2], the IC50 worked out at 41.4 µM. With `Cc1cccc(Cl)c1NC(=O)c1cc2ccc(OCc3ccc(F)cc3)cc2oc1=O`, the IC50 in assay [2] came to 59.6 µM.

With `COc1ccc(NC(=O)c2cc3ccc(OCc4ccccc4)cc3oc2=O)cc1OC`, the concentration for half-maximal inhibition (IC50) result in assay [1] is listed as “Not Active”. On to `N#Cc1c(F)c(F)c(NC(=O)c2cc3ccc(OCc4ccc(F)cc4)cc3oc2=O)c(F)c1F`, for which the 50% inhibitory concentration (IC50) in assay [2] worked out at 58.5 µM. Regarding `CC(C)NC(=O)c1cc2ccc(OCc3ccccc3)cc2oc1=O`, the IC50 in assay [2] was 63.5 µM; in assay [3], “Not Active”. Further, the Ratio IC50 in the assay filed under Homo sapiens is under 0.63. `O=C(Nc1c(F)c(F)nc(F)c1F)c1cc2ccccc2oc1=O`: the IC50 in assay [2] came to 11.4 µM. In the case of `O=C(NCCc1ccccc1)c1cc2ccccc2oc1=O`, the IC50 entry in assay [1] and in assay [3] was “Not Active” each time. As to `Cc1ccc(NC(=O)c2cc3ccccc3oc2=O)c(C)c1`, the IC50 in assay [2] was determined as 12.3 µM. For `Cc1cc(C)cc(NC(=O)c2cc3ccccc3oc2=O)c1`, the IC50 in assay [2] is 17.6 µM.

Consider `O=C(Nc1ccccc1Cc1ccccc1)c1cc2ccc(OCc3ccccc3)cc2oc1=O`, for which, in assay [2], the IC50 is 51.9 µM.
